Measurements reported in ChEMBL document CHEMBL1157487, “Discovery of potent CCR4 antagonists: Synthesis and structure-activity relationship study of 2,4-diaminoquinazolines” (Bioorg Med Chem, 2008).

How the values were obtained:
[1] = target: T1, C-C chemokine receptor type 4 (Homo sapiens, UniProt P51679); experiment: Antagonist activity at human CCR4 receptor expressed in mouse B300-19 cells by [35S]GTPgammaS binding assay; type: functional, cell-based
T1 sequence (P51679 whole entry): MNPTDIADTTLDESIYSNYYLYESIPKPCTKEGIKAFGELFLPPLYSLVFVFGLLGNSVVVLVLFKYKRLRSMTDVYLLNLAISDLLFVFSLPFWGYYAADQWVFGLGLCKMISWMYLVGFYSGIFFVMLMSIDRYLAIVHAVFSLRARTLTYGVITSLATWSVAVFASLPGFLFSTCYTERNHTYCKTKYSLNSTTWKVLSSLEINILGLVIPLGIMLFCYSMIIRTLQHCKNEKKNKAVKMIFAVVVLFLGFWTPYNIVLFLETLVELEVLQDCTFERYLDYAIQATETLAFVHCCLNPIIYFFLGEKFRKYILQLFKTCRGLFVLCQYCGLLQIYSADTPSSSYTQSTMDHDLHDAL
Method in brief: (§1)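 Membranes from human CCR4-expressing B300-19 cells (1 µg protein/well) with 150 pM [35S]GTPγS, 2 µM GDP, 3 nM MDC (CCL22), WGA SPA beads, test compound in 20 mM Hepes-NaOH pH 7.05, 100 mM NaCl, 5 mM MgCl2, 0.2% BSA; 1.5 h, 25 °C. Percent inhibition against no-compound and no-CCL22 controls. Duplicate, four concentrations, usually two determinations averaged. IC50 by non-linear fitting.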

[2] = target: T1, C-C chemokine receptor type 4; experiment: Displacement of [125I]CCl22 from human CCR4 receptor expressed in mouse B300-19 cells by SPA; type: cell-based
Method in brief: (§2)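 SPA on whole human CCR4-expressing B300-19 cells (2×10^5/well) with 25 pM [125I]CCL22 and WGA SPA beads, test compound, in 50 mM Hepes pH 7.4, 5 mM MgCl2, 1 mM CaCl2, 0.1% BSA; 2 h, 25 °C. Nonspecific binding defined with 10 nM unlabeled CCL22. Duplicate, four concentrations, usually two determinations averaged. IC50 by non-linear curve fitting.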

[3] = target: T2, C-C chemokine receptor type 4 (Homo sapiens) (UniProt P51679); experiment: Antagonist activity at human CCR4 receptor expressed in mouse B300-19 cells at 1 uM by [35S]GTPgammaS binding assay; type: functional, cell-based; method in brief: as §1
T2 sequence (whole entry): T1 sequence (P51679 whole entry)

[4] = target: T2, C-C chemokine receptor type 4 (Homo sapiens); experiment: Displacement of [125I]CCl22 from human CCR4 receptor expressed in mouse B300-19 cells at 1 uM by SPA; type: cell-based; method in brief: as §2
[5] = target: T2, C-C chemokine receptor type 4 (Homo sapiens); experiment: Antagonist activity at human CCR4 receptor expressed in mouse B300-19 cells assessed as CCL22-induced chemotaxis by bioluminescent assay; type: functional, cell-based
Method in brief: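 Stably transfected B300-19 cells (human CCR4 cDNA, G418 selection) at 5×10^6 cells/mL in RPMI 1640 with 0.1% BSA, pretreated with test compound; placed over 3 nM human CCL22 in 5-µm-pore polycarbonate filter chambers, 3 h, 37 °C, 5% CO2. Migrated cells quantified by ATP bioluminescence. Controls without compound or without CCL22. Triplicate, four concentrations. IC50 by non-linear curve fitting.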

[6] = target: T3, C-C chemokine receptor type 4 (Mus musculus) (UniProt P51680); experiment: Antagonist activity at mouse CCR4 receptor expressed in mouse B300-19 cells assessed as CCL22-induced chemotaxis by bioluminescent assay; type: functional, cell-based
T3 sequence (whole entry): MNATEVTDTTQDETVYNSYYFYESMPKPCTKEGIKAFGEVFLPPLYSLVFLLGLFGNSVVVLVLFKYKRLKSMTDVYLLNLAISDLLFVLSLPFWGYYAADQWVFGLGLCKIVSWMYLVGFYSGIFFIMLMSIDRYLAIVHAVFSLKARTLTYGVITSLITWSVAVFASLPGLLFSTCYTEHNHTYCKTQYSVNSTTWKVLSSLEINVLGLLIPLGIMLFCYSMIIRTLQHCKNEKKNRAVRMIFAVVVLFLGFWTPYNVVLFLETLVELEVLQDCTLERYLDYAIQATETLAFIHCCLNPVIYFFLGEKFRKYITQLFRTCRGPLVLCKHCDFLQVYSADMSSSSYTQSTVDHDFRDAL
Method in brief: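 Chemotaxis of B300-19 stable transformants carrying mouse CCR4 cDNA, suspended at 5×10^6 cells/mL in RPMI 1640 plus 0.1% BSA with test compound; 1 nM mouse CCL22 in lower wells, 5-µm pore filters, 3 h at 37 °C, 5% CO2. Migrated cells counted by ATP bioluminescence. Triplicate at four concentrations. IC50 from non-linear curve fit.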

[7] = Cytotoxicity against CCR4 expressing mouse B300-19 cells at 3 uM after 12 hrs by alamar blue assay; type: cell-based; details: b300-19, 12 h
Method in brief: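 CCR4-expressing B300-19 cells (5×10^4/well) in RPMI 1640 with 10% FBS, 2-mercaptoethanol and antibiotics, 37 °C, 5% CO2, exposed to 0.3–10 µM compound for 12 h, then Alamar Blue for 4 h; fluorescence read at excitation 570 and emission 600 nm. Viability relative to untreated wells; minimum cytotoxic dose is the concentration lowering viability below 70%.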

[8] = target: T2, C-C chemokine receptor type 4 (Homo sapiens); experiment: Antagonist activity at human CCR4 receptor expressed in mouse B300-19 cells assessed as CCL22-induced chemotaxis at 1 uM by bioluminescent assay; type: functional, cell-based

COc1cc2nc(N3CCC(N4CCCCC4)CC3)nc(NC3CCCCCC3)c2cc1OC
IC50 [1]: 18 nM
IC50 [2]: 73 nM
inhibition [3]: 92%
inhibition [4]: 100%
Activity [5]: 0.14 µM
Activity [6]: 0.039 µM

COc1cc2nc(N3CCC(O)CC3)nc(NC3CCCCCC3)c2cc1OC
inhibition [3]: < 0%
inhibition [4]: 3%

COc1cc2nc(NCc3ccccc3)nc(NC3CCCCCC3)c2cc1OC
inhibition [3]: 13%
inhibition [4]: < 0%

COc1ccc2c(NC3CCCCCC3)nc(N3CCC(N4CCCC4)CC3)nc2c1
IC50 [1]: 13 nM
inhibition [3]: 10%
Activity [5]: 0.12 µM
Activity [6]: 0.22 µM

COc1cc2nc(NCCCN3CCCC3=O)nc(NC3CCCCCC3)c2cc1OC
inhibition [3]: 8%
inhibition [4]: 8%

CCOC(=O)N1CCC(Nc2nc(N3CCC(N4CCCC4)CC3)nc3cc(OC)c(OC)cc23)CC1
inhibition [3]: 10%
inhibition [4]: 6%

COc1cc2nc(N3CCC(N4CCC(F)CC4)CC3)nc(NC3CCCCCC3)c2cc1OC
IC50 [1]: 32 nM
inhibition [3]: 10%
inhibition [4]: 0%
Activity [5]: 0.31 µM
Activity [6]: 0.6 µM

COc1cc2nc(NCCCN3CCCC3)nc(NC3CCCCCC3)c2cc1OC
inhibition [3]: 35%
inhibition [4]: 16%

COc1cc2nc(N3CCC(N4CCCC4)CC3)nc(NC3CCCCCCC3)c2cc1OC
IC50 [1]: 200 nM
IC50 [2]: 1200 nM
inhibition [3]: 71%
inhibition [4]: 54%

COc1cc2nc(N3CCC(N(C)C4CCCC4)CC3)nc(NC3CCCCCC3)c2cc1OC
IC50 [1]: 18 nM
inhibition [3]: 10%
inhibition [4]: 0%
Activity [5]: 0.12 µM
Activity [6]: 0.35 µM

COc1cc2nc(N3CCC(N4CCCC4)CC3)nc(N3CCCCC3)c2cc1OC
inhibition [3]: 8%
inhibition [4]: 19%

COc1cc2nc(N3CCOCC3)nc(NC3CCCCCC3)c2cc1OC
inhibition [3]: < 0%
inhibition [4]: 8%

COc1cc2nc(N3CCC(NC4CCCC4)CC3)nc(NC3CCCCCC3)c2cc1OC
IC50 [1]: 13 nM
inhibition [3]: < 0%
inhibition [4]: 4%
Activity [5]: 0.1 µM

COc1cc2nc(N(C)CCc3ccccc3)nc(NC3CCCCCC3)c2cc1OC
inhibition [3]: < 0%
inhibition [4]: < 0%

COc1cc2nc(NCc3cccs3)nc(NC3CCCCCC3)c2cc1OC
inhibition [3]: 0%
inhibition [4]: < 0%

COc1cc2nc(N3CCCCC3)nc(NC3CCCCCC3)c2cc1OC
inhibition [3]: 7%
inhibition [4]: 11%

CCNc1nc(N2CCC(N3CCCC3)CC2)nc2cc(OC)c(OC)cc12
inhibition [3]: 3%
inhibition [4]: < 0%

COc1cc2nc(N3CCC(N(C)C)CC3)nc(NC3CCCCCC3)c2cc1OC
IC50 [1]: 260 nM
IC50 [2]: 730 nM
inhibition [3]: 65%
inhibition [4]: 77%

COc1cc2nc(N3CCC(N4CCCC4)CC3)nc(NC3CCCCNC3=O)c2cc1OC (stereo unspecified)
inhibition [3]: 16%
inhibition [4]: 16%

COc1cc2nc(NC(C)C)nc(NC3CCCCCC3)c2cc1OC
inhibition [3]: < 0%
inhibition [4]: 6%

COc1cc2nc(N3CCC(N4CCCC4)CC3)nc(NC3CCCC3)c2cc1OC
inhibition [3]: 18%
inhibition [4]: 17%

COc1cc2nc(N3CCC(N4CCCC4)CC3)nc(NC3CCCCCC3)c2cc1OC
IC50 [1]: 19 nM
IC50 [2]: 70 nM
inhibition [3]: 93%
inhibition [4]: 100%
Activity [5]: 0.2 µM
Activity [6]: 0.13 µM
Activity [7]: Toxic

COc1ccc2nc(N3CCC(N4CCCC4)CC3)nc(NC3CCCCCC3)c2c1
IC50 [1]: 31 nM
inhibition [3]: 10%
Activity [5]: 0.41 µM
Activity [6]: 0.8 µM

COc1cc2nc(N3CCC(N4CCCC4)CC3)nc(NC3CCCCC3)c2cc1OC
IC50 [1]: 480 nM
IC50 [2]: 1900 nM
inhibition [3]: 71%
inhibition [4]: 54%

COc1cc2nc(N3CCC(N4CCCC4)CC3)nc(NCCc3ccccc3)c2cc1OC
inhibition [3]: 7%
inhibition [4]: 4%

COc1cc2nc(N3CCN(C4CCCCC4)CC3)nc(NC3CCCCCC3)c2cc1OC
IC50 [1]: 55 nM
inhibition [3]: 10%
inhibition [4]: 0%
Activity [5]: 0.23 µM
Activity [6]: 0.21 µM

COc1cc2nc(N3CCN(C(C)C)CC3)nc(NC3CCCCCC3)c2cc1OC
IC50 [1]: 220 nM
IC50 [2]: 660 nM
inhibition [3]: 68%
inhibition [4]: 68%

COc1cc2nc(N3CCC(N4CCCC4)CC3)nc(N(C)C)c2cc1OC
inhibition [3]: < 0%
inhibition [4]: < 0%

COc1cc2nc(C3CCN(C4CCCCC4)CC3)nc(NC3CCCCCC3)c2cc1OC
inhibition [8]: 12%
IC50 [1]: 510 nM
inhibition [3]: 10%

COc1cc2nc(N3CCC(Cc4ccccc4)CC3)nc(NC3CCCCCC3)c2cc1OC
inhibition [3]: 1%
inhibition [4]: < 0%

COc1cc2nc(N3CCC(C)CC3)nc(NC3CCCCCC3)c2cc1OC
inhibition [3]: 12%
inhibition [4]: 15%

COc1cc2nc(N3CCC(C(N)=O)CC3)nc(NC3CCCCCC3)c2cc1OC
inhibition [3]: 17%
inhibition [4]: < 0%

c1ccc2c(NC3CCCCCC3)nc(N3CCC(N4CCCC4)CC3)nc2c1
IC50 [1]: 200 nM
inhibition [3]: 10%
Activity [5]: 1.4 µM

COc1cc2nc(N3CCN(C)CC3)nc(NC3CCCCCC3)c2cc1OC
inhibition [3]: 13%
inhibition [4]: < 0%

COc1cc2nc(NCCc3ccccc3)nc(NC3CCCCCC3)c2cc1OC
inhibition [3]: 16%
inhibition [4]: < 0%

COc1cc2nc(N3CCC(N4CCCC4)CC3)nc(N3CCOCC3)c2cc1OC
inhibition [3]: < 0%
inhibition [4]: 2%

COc1cc2nc(N3CCC(N4CCCC4)CC3)nc(NC3CCN(Cc4ccccc4)CC3)c2cc1OC
inhibition [3]: 4%
inhibition [4]: < 0%

COc1cc2nc(NCCN3CCCCC3)nc(NC3CCCCCC3)c2cc1OC
inhibition [3]: 1%
inhibition [4]: 18%

COc1cc2nc(N3CCC(N4CCCC4)CC3)nc(NC3CCC(C(C)(C)C)CC3)c2cc1OC (stereo unspecified)
inhibition [3]: 11%
inhibition [4]: < 0%

COc1cc2nc(N3CCN(c4ccccc4)CC3)nc(NC3CCCCCC3)c2cc1OC
inhibition [3]: 7%
inhibition [4]: 7%

COc1cc2nc(N3CCC(N4CCCC4)CC3)nc(NCc3ccccc3)c2cc1OC
inhibition [3]: 10%
inhibition [4]: < 0%
